High-throughput results as filed in PubChem BioAssay.
L major viab: Leishmania major promastigote growth inhibition; Leishmania major promastigotes, resazurin fluorescence viability; inhibition, % at 10 µM; actives 9% (n = 200,000);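 also: promastigotes grown with compound for 44 hours at 28 °C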
Wee1 degr inh: human Wee1 degradation inhibition, primary screen | AID 1321 | actives 1.2% (n = 220,000) | HeLa Luc-Wee1K328M stability, luciferase luminescence; 100% = proteasome inhibitor MG132 effect | P30291 | reporter increase, % at 5 µM;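 active = activation above the mean of all tested compounds plus 3 SD, set per screening run, cut at about 8.8% in these data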;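 also: cells exposed to compound for 20 h before luminescence read; 0% = DMSO alone and 100% = MG132 at 30 µM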
Rad51 HR inh: Rad51 (human) homologous recombination inhibition | inhibition, % at 10 µM | actives 0.085% (n = 200,000) | Q06609 | hRad51 DNA strand exchange, fluorescence dequenching;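 active = inhibition above 40% at the single screening dose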;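 also: 0% = DMSO control wells and 100% = blanks with heterologous ssDNA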
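Material: Human Rad51 nucleoprotein filaments preassembled on unlabelled ssDNA | Also added: Labelled 47-mer dsDNA for strand exchange | Dosing: Single dose, 10 µM final compound | Schedule: 30-min compound preincubation and 15-min exchange, both room temperature | Technique: Fluorescence dequenching at 485/520 nm | Measure: Percent inhibition relative to plate controls and blanks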
PKD1 kinase inh: PKD1 (human) kinase inhibition. Q15139. PKD1 kinase fluorescence polarization assay. actives 0.056% (n = 200,000). inhibition, % (test concentration not listed)
Target sequence (Q15139 whole entry, looked up): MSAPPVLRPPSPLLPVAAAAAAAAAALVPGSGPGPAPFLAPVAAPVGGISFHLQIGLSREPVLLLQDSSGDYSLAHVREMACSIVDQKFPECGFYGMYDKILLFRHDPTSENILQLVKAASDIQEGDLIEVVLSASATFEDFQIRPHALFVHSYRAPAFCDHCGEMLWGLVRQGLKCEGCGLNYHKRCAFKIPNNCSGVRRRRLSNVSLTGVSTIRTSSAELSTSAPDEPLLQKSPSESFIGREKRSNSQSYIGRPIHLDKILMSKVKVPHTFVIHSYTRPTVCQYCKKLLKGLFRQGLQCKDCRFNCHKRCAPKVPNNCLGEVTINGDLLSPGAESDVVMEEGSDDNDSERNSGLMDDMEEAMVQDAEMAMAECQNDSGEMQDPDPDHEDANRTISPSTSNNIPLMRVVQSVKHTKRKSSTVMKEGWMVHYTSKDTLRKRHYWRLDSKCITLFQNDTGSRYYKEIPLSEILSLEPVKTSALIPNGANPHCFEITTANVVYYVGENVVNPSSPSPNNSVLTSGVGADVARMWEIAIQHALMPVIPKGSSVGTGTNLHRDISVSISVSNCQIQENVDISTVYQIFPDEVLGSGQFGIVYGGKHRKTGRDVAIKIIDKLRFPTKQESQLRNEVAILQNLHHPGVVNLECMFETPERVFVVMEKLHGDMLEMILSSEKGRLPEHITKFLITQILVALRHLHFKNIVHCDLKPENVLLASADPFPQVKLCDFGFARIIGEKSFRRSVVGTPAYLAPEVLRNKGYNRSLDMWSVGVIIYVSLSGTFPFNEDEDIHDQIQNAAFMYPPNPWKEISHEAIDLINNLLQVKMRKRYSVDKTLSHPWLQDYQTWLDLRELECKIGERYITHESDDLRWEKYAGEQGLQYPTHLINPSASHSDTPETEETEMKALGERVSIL
Arbovirus anti: arbovirus infection inhibition. arbovirus infection cell-based antiviral screen. inhibition, % at 10 µM. actives 0.37% (n = 200,000). AID 1251; in the data active = inhibition above about 30%
CHOP inhibitor: blocks CHOP induction under ER stress; actives 3.8% (n = 220,000); CHO-K1 CHOP-promoter luciferase, tunicamycin-induced, 15-18 h; inhibition, % at 10 µM;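 active = compounds that reduced the stress-induced luciferase reporter signal by more than about 70% of percent inhibition, limit read from the data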;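 also: 0% = tunicamycin plus vehicle and 100% = wells without tunicamycin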
* hit, by the source's call; x = not tested or not shown. Most compounds without a hit are left out; they make up all but 12% or so of the library. Rule as the data show it, unless noted: active = inhibition above about 50%; inactive = the rest.

SMILES | L major viab | Wee1 degr inh | Rad51 HR inh | PKD1 kinase inh | Arbovirus anti | CHOP inhibitor
COc1c2ccccc2c(OC)c2ccccc12 | 2 | 6 | 6 | 1 | -4 | 16
CC1CCCCN1c1nc2nonc2nc1N1CCCCC1C (configuration not stated) | 19 | 0 | 8 | 9 | -1 | 4
O=C(NNc1nc2cc3c(cc2s1)OCO3)c1ccc(F)cc1 | 77* | 3 | x | 8 | 0 | -6
CCN(c1ccccc1)S(=O)(=O)c1ccc(Cl)nc1 | 13 | 2 | -6 | -3 | -6 | 2
Clc1ccc(OCCCCN2CCc3ccccc3C2)cc1 | 85* | 1 | 4 | -7 | 7 | 39
CCOCCCNC(=S)NC1CC2CCC(C1)N2Cc1ccccc1 (configuration not stated) | 88* | 3 | -4 | 3 | 6 | 18
CCOc1cc(S(=O)(=O)NC2CCCC2)ccc1Cl | 15 | 0 | -5 | -2 | -15 | 42
Cc1ccc(S(=O)(=O)N2CCN(CC(=O)N/N=C/c3ccco3)CC2)cc1 | -1 | 4 | x | -5 | -3 | -5
Cn1ncc(Cl)c1C(=O)NC(=S)Nc1sc2c(c1C#N)CCCCC2 | -8 | 2 | 7 | 2 | 8 | 65
CCOC(=O)CCNCC1COc2ccccc2O1 (configuration not stated) | 13 | -1 | -8 | -3 | 2 | -54
Cc1nn(C(=O)c2ccc([N+](=O)[O-])cc2)c(C)c1Br | x | -1 | 16 | x | x | 15
COc1cccc(/C=N/NC(=O)c2cc3c(OC)cccc3[nH]2)c1O | 95* | 3 | 1 | -6 | -35 | 92*
Cc1ccc(NC(=O)COc2ncnc3cc([N+](=O)[O-])ccc23)cc1S(=O)(=O)N1CCOCC1 | x | 3 | -13 | x | x | 17
CCOC(=O)c1ccc2c(c1)n(CCO)c(C)[n+]2CC | 4 | -2 | -4 | -12 | -10 | 11
Cc1cc(NCCCn2ccnc2)n2ncc(-c3ccc(Cl)cc3)c2n1 | 100* | 6 | 1 | -10 | -32 | x
CCCCCc1c(C)nc(SCC(=O)O)[nH]c1=O | -5 | -2 | 7 | 4 | 7 | -3
C=CC[n+]1c(-c2ccc(C)cc2)csc1Nc1ccc(NC(C)=O)cc1 | -5 | -1 | -6 | -12 | -18 | 85*
Cc1cc(OCC(O)CN)ccc1Cl (configuration not stated) | 92* | 3 | -1 | 3 | -8 | -6
Clc1cccc(/C=N\Nc2nccs2)c1 | 1 | 0 | 2 | -5 | 2 | 55
CCCCCCC(=O)NNC(=O)c1c(O)c2ccccc2n(CCC)c1=O | -8 | 1 | -7 | 2 | -15 | 76*
NC(=O)c1c(/N=C/c2cccs2)sc2c1CCCC2 | x | 7 | x | x | x | 12
CC(C)C(=O)Nc1nnc(SCC(=O)N2c3ccccc3CC2C)s1 (configuration not stated) | -2 | -1 | -3 | 0 | 39* | 27
Cc1cccc(C)c1NC(=O)C1(N(Cc2ccco2)C(=O)CC2NC(=O)NC2=O)CCCCC1 (configuration not stated) | 35 | 0 | -2 | -7 | 8 | 77*
Cc1cc(=O)oc2c(C(=O)/C=C/c3ccccc3)c(O)ccc12 | 52* | -2 | -3 | -4 | -2 | -13
COc1ccc(NC(=O)c2[nH]c(C)c(C(C)=O)c2C)cc1S(=O)(=O)N1CCOCC1 | -4 | -2 | x | 10 | -14 | 13
CCN=c1scc(-c2ccco2)n1/N=C/c1ccc(O)cc1 | 13 | 2 | -7 | -2 | -6 | 76*
O=C(O)CN1C(=O)NC2(CCOc3ccccc32)C1=O (configuration not stated) | x | 9.8* | x | x | x | 1
Cc1cc(C(=O)COC(=O)CC2Sc3ccccc3NC2=O)c(C)n1-c1cccc(C(F)(F)F)c1 (configuration not stated) | 97* | 1 | -2 | -6 | -1 | 27
c1ccc2c(c1)nc(N1CCCCC1)c1ccccc12 | x | 2 | -14 | x | x | -5
